Data taken from ChEMBL document CHEMBL1130176, “Selective inhibitors of cyclic AMP-specific phosphodiesterase: heterocycle-condensed purines” (J Med Chem, 1997).
pEC50: −log10 of the molar value.

What was measured:
Cavia porcellus [1] = species: Cavia porcellus; assay: Tested in vitro for tracheal relaxation; format: functional; conditions: Trachea
Procedure, shortened: (§1)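 Tracheal ring-chains from male Hartley guinea pigs (300–500 g), 37 °C Krebs–Henseleit pH 7.4, 95% O2–5% CO2, 0.5 g tension, isometric recording. After full relaxation with 1.0 μM isoprenaline and washout, spontaneous tone redeveloped. Cumulative compound concentrations then given, at least five spanning the EC50.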

Phosphodiesterase 4 = Phosphodiesterase 4 (Homo sapiens, UniProt P27815+Q08499+Q07343+Q08493); assay: Inhibitory activity against Phosphodiesterase 4 from cerebral cortex.
Cavia porcellus [2] = species: Cavia porcellus; assay: Compound was tested in vitro for positive chronotropic action.; format: functional
Procedure, shortened: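 Isolated right atrium from male Hartley guinea pig (300–500 g) in Krebs–Henseleit, 95% O2–5% CO2, 25 °C, 0.5 g tension. Cumulative compound concentrations, at least five spanning the EC20. Beating rate recorded by cardiotachometer triggered by isometric contraction. Value is the concentration raising the unstimulated rate by 20% (EC20). DMSO below 0.5% final.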

Phosphodiesterase 3 = Phosphodiesterase 3 (Homo sapiens, UniProt Q14432+Q13370); assay: Inhibitory activity against Phosphodiesterase 3 from heart.; format: protein assay
Procedure, shortened: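 PDE I (Ca2+/calmodulin-stimulated, cerebral cortex) and PDE III (cGMP-inhibited, heart) isolated by the Reeves method. IC50 fitted by nonlinear least squares. Final DMSO below 0.5%.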

Phosphodiesterase 1 = Phosphodiesterase 1 (Homo sapiens, UniProt P54750+Q01064+Q14123); assay: Inhibitory activity against PDE1 from cerebral cortex; format: tissue-based
Procedure, shortened: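 PDE I (Ca2+/calmodulin-stimulated, cerebral cortex) and PDE III (cGMP-inhibited, heart) isolated by the Reeves method. […] IC50 fitted by nonlinear least squares. Final DMSO below 0.5%.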

Suncus murinus [3] = assay: Emetic effect in shrews at 10 mg/kg peroral dose, 3 of 3 animals affected; format: functional; conditions: route oral
Suncus murinus [4] = assay: (§2) Emetic effect in shrews at 30 mg/kg peroral dose, 0 of 3 animals affected; format: functional; conditions: route oral
Suncus murinus [5] = assay: as §2; format: functional; conditions: route oral; remark: listed apart in the source
Suncus murinus [6] = assay: Emetic effect in shrews at 100 mg/kg peroral dose, 0 of 3 animals affected; format: functional; conditions: route oral
Suncus murinus [7] = assay: Emetic effect in shrews at 30 mg/kg peroral dose, 3 of 3 animals affected; format: functional; conditions: route oral
Cavia porcellus [8] = species: Cavia porcellus; assay: In vitro guinea pig tracheal relaxation; format: functional; conditions: Trachea; procedure, shortened: as §1
Cavia porcellus [9] = species: Cavia porcellus; assay: In vitro positive chronotropic effect; format: functional
Procedure, shortened: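 Isolated right atrium from male Hartley guinea pigs (300–500 g) in Krebs–Henseleit, 25 °C, 95% O2–5% CO2, 0.5 g tension. Cumulative compound concentrations; beating rate recorded by cardiotachometer triggered by isometric contraction. EC20 is the concentration raising unstimulated rate by 20%, from over five concentrations. DMSO below 0.5% final.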

Cavia porcellus [10] = species: Cavia porcellus; assay: Negative inotropic response to adenosine in guinea pig left atrium; format: functional; conditions: Cardiac atrium, read-out: pA2 (converted)

Structure (SMILES) | pEC50 (Cavia porcellus [1]) | IC50 (Phosphodiesterase 4) [µM] | IC50 (Phosphodiesterase 3) [µM] | IC50 (Phosphodiesterase 1) [µM] | EC20 (Cavia porcellus [2]) [µM] | also measured
CCCN1C(=O)N2CCCCN=C2c2ncn(CCC)c21 | 5.60 | 13 | > 100 | > 100 | > 100 | –
CCCN1C(=O)N2CCCN=C2c2ncn(CCC)c21 | 5.68 | 4.7 | > 100 | > 100 | > 100 | –
CCCn1cnc2c1c1nccn1c(=O)n2CCC | 6.15 | 1.9 | > 100 | 14 | 84 | –
CCCN1C(=O)N2CCCN=C2c2[nH]cnc21 | 4.66 | > 100 | > 100 | > 100 | > 100 | –
CCCN1C(=O)N2CCN=C2c2[nH]cnc21 | 4.51 | > 100 | > 100 | > 100 | > 100 | –
CCCn1c(=O)n2nnnc2c2[nH]cnc21 | < 4.00 | > 100 | > 100 | > 100 | > 100 | –
CCCn1cnc2c1c1nnnn1c(=O)n2CCC | 4.29 | 18 | > 100 | > 100 | > 100 | –
CCCn1c(=O)n2ccnc2c2[nH]cnc21 | 5.80 | 3.1 | > 100 | > 100 | 90 | –
CCCn1cnc2c1n(CCC)c(=O)n1ccnc21 | 6.30 | 1.4 | > 100 | 40 | 19 | Emesis (Suncus murinus [3]): 3
CCCCn1c(=O)c2c(ncn2CC(C)=O)n(CCCC)c1=O [DENBUFYLLINE] | – | – | – | – | – | Emesis (Suncus murinus [7]): 3
CCCCOc1cc(CC2CNC(=O)N2)ccc1OC (stereo unspecified) [RO-201724] | – | – | > 300 | > 300 | – | pEC50 (Cavia porcellus [8]): 6.92; EC20 (Cavia porcellus [9]): > 100 µM
COc1ccc(C2CNC(=O)C2)cc1OC1CCCC1 (stereo unspecified) [ROLIPRAM] | – | – | – | – | – | Emesis (Suncus murinus [3]): 3
Cn1c(=O)c2nc[nH]c2n(C)c1=O.O [THEOPHYLLINE] | – | – | – | 356 | – | Kb (Cavia porcellus [10]): 29.5 µM; EC20 (Cavia porcellus [9]): 88 µM

Further compounds by rising pEC50 (Cavia porcellus [1]), results first:

pEC50 (Cavia porcellus [1]) | IC50 (Phosphodiesterase 4) [µM] | IC50 (Phosphodiesterase 3) [µM] | IC50 (Phosphodiesterase 1) [µM] | Structure (SMILES) | EC20 (Cavia porcellus [2]) [µM] | also measured
4.17 | 39 | > 100 | > 100 | CCCn1cnc2c1n(CCC)c(=O)n1nnnc21 | > 100 | –
4.28 | > 100 | > 100 | > 100 | CCCN1C(=O)N2CCCCN=C2c2[nH]cnc21 | > 100 | –
5.09 | 49 | > 100 | > 100 | CCCN1C(=O)N2CCCN=C2c2c1ncn2CCC | > 100 | –
5.13 | – | – | > 300 | Nc1cc(-c2ccncc2)c[nH]c1=O [INAMRINONE] | 62 | –
5.60 | 5.1 | > 100 | > 100 | CCCN1C(=O)N2CCN=C2c2c1ncn2CCC | > 100 | –
6.00 | 1.6 | > 100 | > 100 | CCCN1C(=O)N2CCN=C2c2ncn(CCC)c21 | > 100 | Emesis (Suncus murinus [4]): 0; Emesis (Suncus murinus [5]): 0; Emesis (Suncus murinus [6]): 0
